The record followed here is ChEMBL document CHEMBL5096186, “Design, Synthesis, and Biological Evaluation of Novel Pyrimido[4,5-b]indole Derivatives Against Gram-Negative Multidrug-Resistant Pathogens” (J Med Chem, 2021).

Converted amounts (≈) assume the structure as drawn. Some results are limits rather than exact numbers.

For series [1], the system named is Escherichia coli. The series is described as follows: Antibacterial activity against multidrug resistant wild type Escherichia coli ATCC BAA-2340 assessed as reduction in bacterial growth incubated for 18 to 20 hrs by CLSI based microdilution method. Type of series: functional. As to conditions: time 18-20 hrs. Put shortly: (§1)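 Broth microdilution per CLSI. Compounds dissolved in DMSO (levofloxacin and meropenem in water) as 64 μg/mL stock, then serial twofold dilutions in broth giving 64 to 0.008 μg/mL. […] Clinical isolates tested as several strains per group; racemic GP-1 served as positive control; values given as MIC ranges.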
(In general: Dilution methods test growth across graded concentrations, often in twofold steps.)

A short description of series [2]: Volume of distribution at the steady state in Sprague-Dawley rat at 5 mg/kg, iv measured upto 24 hrs by LC-MS/MS analysis. In kind it is ADME, organism-based. The following applies: in vivo, read-out: Vdss. Put shortly: (§2)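 Male Sprague-Dawley rats, n = 3 per group, single intravenous dose. For 4 mg/kg: 180–280 g rats, vehicle 5% DMSO + 5% EtOH + 40% PEG300 + 50% saline, blood from the retrobulbar vein at 0.05–24 h. For 5 and 20 mg/kg: 180–300 g rats, vehicle 5% DMSO + 5% solutol + 90% saline, sampled at 0.083–24 h. Plasma quantified by LC/MS/MS. Parameters from mean plasma concentration by noncompartmental analysis; values are mean ± standard deviation.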

Series [3] in a line: Metabolic stability in rat liver microsome assessed as intrinsic clearance at 0.1 uM in presence of NADPH incubated upto 60 mins by LC-MS/MS analysis. The following applies: microsomes, 1 h. In kind it is ADME. Put shortly: (§3)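 Compound at 0.1 μM final, in 0.01% DMSO with 0.005% BSA. Incubated with rat or human liver microsomes at 0.33 mg/mL in 0.1 M Tris-HCl, pH 7.4, with 5 mM MgCl₂ and 1 mM NADPH, at 37 °C. Samples at 0, 7, 17, 30 and 60 min quenched with cold methanol and analysed by LC-MS/MS. Half-life, Cl_int and MF% derived as previously described.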

The nature of series [4]: Clearance in Sprague-Dawley rat at 5 mg/kg, iv measured upto 24 hrs by LC-MS/MS analysis. The following applies: in vivo. Type of series: ADME, organism-based. The method in brief: as §2
The nature of series [5]: Metabolic stability in rat liver microsome assessed as metabolic bioavailability at 0.1 uM in presence of NADPH incubated upto 60 mins by LC-MS/MS analysis. In kind it is ADME. As to conditions: liver microsomes. The method in brief:
as §3
For orientation: Liver microsomes are vesicles of endoplasmic reticulum, rich in cytochrome P450 enzymes.

Series [6] can be described thus: Metabolic stability in human liver microsome assessed as elimination half life at 0.1 uM in presence of NADPH incubated upto 60 mins by LC-MS/MS analysis. Type of series: ADME. As to conditions: liver microsomes, read-out: beta t1/2. The method in brief: as §3
The nature of series [7]: MRT in Sprague-Dawley rat at 5 mg/kg, iv measured upto 24 hrs by LC-MS/MS analysis. Type of series: ADME, organism-based. The following applies: in vivo. Put shortly: as §2
Series [8] concerns Escherichia coli. The series is described as follows: Antibacterial activity against ESBL-producing multidrug resistant Escherichia coli assessed as reduction in bacterial growth incubated for 18 to 20 hrs by CLSI based microdilution method. In kind it is functional. As to conditions: time 18-20 hrs. Put shortly: as §1
Series [9] is described as follows: AUC (0 to infinity) in Sprague-Dawley rat at 5 mg/kg, iv measured upto 24 hrs by LC-MS/MS analysis. More on the design: time < 24 hrs, dose 5 mg/kg, route iv. As to conditions: in vivo. Type of series: ADME, organism-based. The method in brief:
as §2

For series [10], the system named is Klebsiella pneumoniae. The series is described as follows: Antibacterial activity agains wild type Klebsiella pneumoniae ATCC BAA-2470 assessed as reduction in bacterial growth incubated for 18 to 20 hrs by CLSI based microdilution method. Type of series: functional. As to conditions: time 18-20 hrs. The method in brief: as §1
The subject of series [11] is Pseudomonas aeruginosa. The series is described as follows: Antibacterial activity against wild type Pseudomonas aeruginosa ATCC 27853 assessed as reduction in bacterial growth incubated for 18 to 20 hrs by CLSI based microdilution method. As to conditions: time 18-20 hrs. Type of series: functional. The method in brief:
(§4)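 CLSI broth microdilution. Compounds in DMSO (levofloxacin and meropenem in water), serial twofold dilutions in broth, 64 to 0.008 μg/mL. […] Results reported as MIC ranges across strains.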

Series [12] relates to Klebsiella pneumoniae. The series is described as follows: Antibacterial activity agains wild type Klebsiella pneumoniae ATCC BAA-1705 assessed as reduction in bacterial growth incubated for 18 to 20 hrs by CLSI based microdilution method. Type of series: functional. The following applies: time 18-20 hrs. The method in brief: as §4
Series [13] deals with Klebsiella pneumoniae. The series is described as follows: Antibacterial activity against KPC2-producing multidrug resistant Klebsiella pneumoniae assessed as reduction in bacterial growth incubated for 18 to 20 hrs by CLSI based microdilution method. As to conditions: time 18-20 hrs. In kind it is functional. The method in brief: as §1
The test system of series [14] is Acinetobacter baumannii. The series is described as follows: Antibacterial activity agains OXA23-producing multidrug resistant Acinetobacter baumannii assessed as reduction in bacterial growth incubated for 18 to 20 hrs by CLSI based microdilution method. Type of series: functional. As to conditions: time 18-20 hrs. Put shortly:
as §1

Series [15] has as its system Escherichia coli. The series is described as follows: Antibacterial activity against multidrug resistant wild type Escherichia coli NCTC 13353 assessed as reduction in bacterial growth incubated for 18 to 20 hrs by CLSI based microdilution method. Type of series: functional. As to conditions: time 18-20 hrs. Put shortly:
as §1

Series [16] is described as follows: Elimination half life in Sprague-Dawley rat at 5 mg/kg, iv measured upto 24 hrs by LC-MS/MS analysis. Type of series: ADME, organism-based. As to conditions: in vivo, read-out: beta t1/2 (converted). Put shortly:
as §2

Series [17] is described as follows: Metabolic stability in rat liver microsome assessed as elimination half life at 0.1 uM in presence of NADPH incubated upto 60 mins by LC-MS/MS analysis. The following applies: liver microsomes, read-out: beta t1/2. Type of series: ADME. Put shortly:
as §3

Series [18] deals with Pseudomonas aeruginosa. The series is described as follows: Antibacterial activity against IMP4-producing multidrug resistant Pseudomonas aeruginosa assessed as reduction in bacterial growth incubated for 18 to 20 hrs by CLSI based microdilution method. In kind it is functional. The following applies: time 18-20 hrs. Put shortly: as §1
The nature of series [19]: Metabolic stability in human liver microsome assessed as intrinsic clearance at 0.1 uM in presence of NADPH incubated upto 60 mins by LC-MS/MS analysis. Type of series: ADME. The following applies: microsomes, 1 h. Put shortly: as §3
Series [20] can be described thus: Metabolic stability in human liver microsome assessed as metabolic bioavailability at 0.1 uM in presence of NADPH incubated upto 60 mins by LC-MS/MS analysis. In kind it is ADME. The following applies: liver microsomes. The method in brief:
as §3

Series [21] has as its system Acinetobacter baumannii. The series is described as follows: Antibacterial activity against wild type Acinetobacter baumannii NCTC 13304 assessed as reduction in bacterial growth incubated for 18 to 20 hrs by CLSI based microdilution method. As to conditions: time 18-20 hrs. Type of series: functional. The method in brief: as §1
For series [22], the target named is hERG (KCNH2) potassium channel (Homo sapiens, UniProt Q12809). The series is described as follows: Inhibition of hERG potassium channel assessed as maximum inhibition rate at 40 uM at -80 mV holding potential incubated for 120 seconds by whole cell-automated voltage clamp analysis assay relative to control. Type of series: toxicity. As to conditions: time 120 sec. The method in brief:
(§5)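 Automated whole-cell patch clamp, holding potential −80 mV. Voltage protocol applied every 20 s. Baseline set with external solution containing 0.1% DMSO and stabilised 3 min. Compound applied until steady state, at least 3 min, then washout. Maximum tested concentration 40 μM, or 3 μM for cisapride as positive control.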
(In general: The hERG channel carries a current that helps repolarise heart muscle cells.)

The target of series [23] is Voltage-gated inwardly rectifying potassium channel KCNH2 (Homo sapiens, UniProt Q12809). The series is described as follows: Inhibition of hERG potassium channel assessed as […] at -80 mV holding potential incubated for 120 seconds by whole cell-automated voltage clamp analysis assay. In kind it is toxicity. The method in brief:
as §5

Voltage-gated inwardly rectifying potassium channel KCNH2, sequence (Q12809 whole entry): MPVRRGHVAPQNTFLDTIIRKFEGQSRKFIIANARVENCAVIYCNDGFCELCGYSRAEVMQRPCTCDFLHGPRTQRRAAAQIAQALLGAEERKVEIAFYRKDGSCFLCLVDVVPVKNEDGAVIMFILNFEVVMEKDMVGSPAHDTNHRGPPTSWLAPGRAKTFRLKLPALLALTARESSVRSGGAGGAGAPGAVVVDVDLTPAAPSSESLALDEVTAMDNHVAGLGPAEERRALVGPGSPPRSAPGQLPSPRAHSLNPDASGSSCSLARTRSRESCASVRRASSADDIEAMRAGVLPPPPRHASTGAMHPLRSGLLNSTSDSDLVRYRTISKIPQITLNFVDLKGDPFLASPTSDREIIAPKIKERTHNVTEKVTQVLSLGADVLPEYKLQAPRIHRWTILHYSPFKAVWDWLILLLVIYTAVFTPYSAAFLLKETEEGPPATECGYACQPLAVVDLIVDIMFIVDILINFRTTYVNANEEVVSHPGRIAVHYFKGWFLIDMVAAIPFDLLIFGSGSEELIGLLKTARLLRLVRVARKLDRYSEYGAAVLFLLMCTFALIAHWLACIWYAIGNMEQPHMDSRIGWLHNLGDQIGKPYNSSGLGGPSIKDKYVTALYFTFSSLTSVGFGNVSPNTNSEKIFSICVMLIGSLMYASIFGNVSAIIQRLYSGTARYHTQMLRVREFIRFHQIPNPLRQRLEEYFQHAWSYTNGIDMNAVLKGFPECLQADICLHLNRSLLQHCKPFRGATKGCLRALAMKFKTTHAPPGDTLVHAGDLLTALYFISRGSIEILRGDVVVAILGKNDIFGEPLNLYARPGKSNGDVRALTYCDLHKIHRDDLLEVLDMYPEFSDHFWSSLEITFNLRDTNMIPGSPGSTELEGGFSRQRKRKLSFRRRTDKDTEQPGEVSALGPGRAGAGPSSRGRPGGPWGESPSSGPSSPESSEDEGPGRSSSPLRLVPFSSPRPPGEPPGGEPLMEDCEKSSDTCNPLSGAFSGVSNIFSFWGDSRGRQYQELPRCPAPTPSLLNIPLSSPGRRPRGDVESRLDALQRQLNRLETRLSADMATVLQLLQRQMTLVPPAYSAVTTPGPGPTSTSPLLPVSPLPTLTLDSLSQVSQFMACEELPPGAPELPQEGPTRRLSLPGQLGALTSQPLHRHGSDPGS
hERG (KCNH2) potassium channel, sequence (Q12809 whole entry): as above

By MIC is commonly meant the least concentration at which growth counts as inhibited. What is called clearance is the rate of elimination divided by the concentration. The term MRT denotes a mean duration of stay, worked out from the concentration-time curve. For orientation: AUC(0-inf) means the area under the concentration-time curve extrapolated to infinity. A high value points to more exposure. As for `[2H]C([2H])([2H])Nc1cc(F)cc2c1[nH]c1nc(Oc3cnc(C)nc3)nc(N3CC(=C(C)[C@@H](C)N)C3)c12`, the minimal inhibitory concentration (MIC) was 0.25 µg/mL (≈ 0.554 µM) in the series on Escherichia coli [1]; 0.5 µg/mL (≈ 1.11 µM) with Escherichia coli [8]; 2 µg/mL (≈ 4.43 µM) in the series on Klebsiella pneumoniae [10]; 2 µg/mL (≈ 4.43 µM) in the series on Pseudomonas aeruginosa [11]; 4 µg/mL (≈ 8.86 µM) in the series on Klebsiella pneumoniae [12]; 1 µg/mL (≈ 2.21 µM) in the series on Klebsiella pneumoniae [13]. The MIC in the series with Acinetobacter baumannii [14] came out at 0.25 µg/mL (≈ 0.554 µM); with Escherichia coli [15], 0.125 µg/mL (≈ 0.277 µM); in the series with Pseudomonas aeruginosa [18] it was 4 µg/mL (≈ 8.86 µM); in the series on Acinetobacter baumannii [21] it was 0.25 µg/mL (≈ 0.554 µM). Moreover, the Vd in series [2] is 44.5 L/kg. Moreover, the CLH in series [3] stood at 215 mL/min/g; in [19], 11.7 mL/min/g. In series [4], this compound returned a clearance of 132 mL/min/kg. In addition, the Fh at 1 h, 0.1 µM in series [5] was found to be 17.2%; in series [20], 62.6%. The values for the half-life at 0.1 µM in [6] and in series [17] were 2.98 h and 0.163 h, respectively. The compound further had a mean residence time MRT in series [7] of 5.6 h. Also, the AUC(0-inf) in series [9] worked out at 634 ng·h/mL. Moreover, the half-life in [16] was 6.5 h.

As to `CCNc1cc(F)cc2c1[nH]c1nc(Oc3cnc(C)nc3)nc(N3CC(=C(C)[C@@H](C)N)C3)c12`, the minimum inhibitory concentration (MIC) with Escherichia coli [1] is 1 µg/mL (≈ 2.16 µM); with Escherichia coli [8], 4 µg/mL (≈ 8.65 µM); in the series with Klebsiella pneumoniae [10], over 64 µg/mL; in the series on Pseudomonas aeruginosa [11], over 64 µg/mL; in the series on Klebsiella pneumoniae [12], over 64 µg/mL; in the series with Klebsiella pneumoniae [13] it was over 8 µg/mL. Further, the MIC with Acinetobacter baumannii [14] is 2 µg/mL (≈ 4.32 µM); in the series with Escherichia coli [15] it was 1 µg/mL (≈ 2.16 µM); with Pseudomonas aeruginosa [18], over 64 µg/mL; in the series with Acinetobacter baumannii [21], 2 µg/mL (≈ 4.32 µM). The Vd in series [2] stood at 16.7 L/kg. Moreover, in [4], the clearance was determined as 64.7 mL/min/kg. Further, in [7], the MRT amounted to 4.3 h. The compound also showed an area under the curve AUC(0-inf) in [9] of 1290 ng·h/mL. The half-life in [16] is 6.7 h.

The term inhibition denotes the share of the control response that was lost under treatment. The IC50 is the concentration at which inhibition is half-maximal. Take `[2H]C([2H])([2H])Nc1cc(F)cc2c1[nH]c1nc(Oc3cnc(C)nc3)nc(N3CC(=C(C)C(C)N)C3)c12` (centres undefined): the MIC was 0.25 µg/mL (≈ 0.554 µM) with Escherichia coli [1]; 0.25 µg/mL (≈ 0.554 µM) in the series on Escherichia coli [8]; 2 µg/mL (≈ 4.43 µM) in the series on Klebsiella pneumoniae [10]; 2 µg/mL (≈ 4.43 µM) in the series with Pseudomonas aeruginosa [11]; 4 µg/mL (≈ 8.86 µM) with Klebsiella pneumoniae [12]; 1 µg/mL (≈ 2.21 µM) in the series on Klebsiella pneumoniae [13]. Besides, the MIC was found to be 0.25 µg/mL (≈ 0.554 µM) in the series on Acinetobacter baumannii [14], 0.125 µg/mL (≈ 0.277 µM) in the series on Escherichia coli [15], 4 µg/mL (≈ 8.86 µM) with Pseudomonas aeruginosa [18] and 0.25 µg/mL (≈ 0.554 µM) with Acinetobacter baumannii [21]. In addition, the Vd in [2] was 43.2 L/kg. Moreover, the CLH in series [3] came to 104 mL/min/g; in series [19], 10.1 mL/min/g. The same compound gave a clearance in series [4] of 121 mL/min/kg. For the same compound, the values for the Fh at 1 h, 0.1 µM in [5] and in series [20] were 30% and 66%, respectively. Moreover, the half-life at 0.1 µM in [6] is 3.47 h; in series [17], 0.337 h. Besides, the MRT in series [7] came to 5.9 h. Also, the AUC(0-inf) in series [9] worked out at 696 ng·h/mL. In addition, in [22], the inhibition at 2 min, 40 µM is 14.2%. Also, the half-life in series [16] was 7.2 h. The IC50 in [23] was over 40 µM.
